Test results published in ChEMBL document CHEMBL4373708 (J Med Chem, 2019).

Experiment: AUC in mouse at 5 mg/kg, po by LC-MS analysis
Format: ADME, organism-based
Details: in vivo
Outline: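 Single intraperitoneal or oral dose in mice at 5 mg/kg (vehicle: saline with 5% DMSO and 10% Kolliphor HS 15) or 10 mg/kg (vehicle: PBS with 5% DMSO and 20% (2-hydroxypropyl)-β-cyclodextrin). Blood taken by retroorbital puncture at set times, serum separated by centrifugation at 4000 g for 20 min at 24 °C, compound quantified by LC/MS.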

AUC: 69 µM·h
Compound: Cc1c(CC(=O)O)c(=O)oc2c(C)c(OCc3cccc(C(F)(F)F)c3)ccc12
